Consider six compounds from ChEMBL document CHEMBL1949620, “Cyclolinopeptide derivatives modify methotrexate-induced suppression of the humoral immune response in mice” (Eur J Med Chem, 2011).

Active and inactive are the calls of the source. No cut-off for these calls is given here. Peptide text beside a SMILES is read from it.

Holding throughout (format): functional, cell-based
Assay [1] has as its system Splenocyte. In words: Immunoregulatory activity against methotrexate-induced decrease of humoral immune response in SRBC primed BALB/c mouse splenocytes assessed as increase of antibody forming cells at 10 ug/ml after 4 days. The method in brief: (§1)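 Female BALB/c mice, 12 weeks old, primed i.p. with 0.2 ml of 1% SRBC. Splenocytes taken 4 days later and cultured at 5×10⁶/ml in RPMI 1640 with 10% FCS, glutamine, pyruvate, 2-mercaptoethanol and antibiotics, plus 0.05 ml of 0.005% SRBC. Peptides (in Cremophor/ethanol, diluted in RPMI) added at culture start; MTX (0.25, 0.5 or 1.0 mM) added at 24 h. After 4 days, AFC counted by agar-gel local haemolysis; Student's t-test.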

The test system of assay [2] is Splenocyte. In words: Immunoregulatory activity against methotrexate-induced decrease of humoral immune response in SRBC primed BALB/c mouse splenocytes assessed as increase of antibody forming cells at 1 ug/ml after 4 days. In short, it runs like this: as §1
In assay [3] the test system is Splenocyte. In words: Immunostimulatory activity in SRBC primed BALB/c mouse splenocytes assessed as humoral immune response by measuring inhibition of antibody forming cells at 10 ug/ml after 4 days. The method in brief:
(§2)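 Splenocytes from female BALB/c mice (12 weeks old) primed i.p. with 0.2 ml of 1% SRBC and harvested after 4 days. Cells cultured at 5×10⁶/ml in RPMI 1640 with 10% FCS and supplements, with 0.05 ml of 0.005% SRBC antigen. Peptide (Cremophor/ethanol stock diluted in RPMI) added at initiation, no MTX. Antibody-forming cells counted by local haemolysis in agar after 4 days; Student's t-test.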

In assay [4] the test system is Splenocyte. In words: Immunostimulatory activity in SRBC primed BALB/c mouse splenocytes assessed as humoral immune response by measuring increase of antibody forming cells at 0.25 to 1 mM after 4 days. Conditions: 1 to 10 ug/ml, in the assay text read “at 1 to 10 ug/ml” for “at 0.25 to 1 mM”. In short, it runs like this: as §1
Assay [5] concerns Splenocyte. In words: Immunoregulatory activity against methotrexate-induced decrease of humoral immune response in SRBC primed BALB/c mouse splenocytes assessed as increase of antibody forming cells at […] after 4 days. In short, it runs like this: as §1
Assay [6] has as its system Splenocyte. In words: Immunostimulatory activity in SRBC primed BALB/c mouse splenocytes assessed as humoral immune response by measuring increase of antibody forming cells at 1 ug/ml after 4 days. The method in brief:
as §2

Assay [7] relates to Splenocyte. In words: Immunostimulatory activity in SRBC primed BALB/c mouse splenocytes assessed as humoral immune response by measuring increase of antibody forming cells after 4 days. The method in brief:
as §2

The test system of assay [8] is Splenocyte. In words: Immunoregulatory activity against methotrexate-induced decrease of humoral immune response in SRBC primed BALB/c mouse splenocytes assessed as increase of antibody forming cells at 0.1 ug/ml after 4 days. In short, it runs like this:
as §1

Take `CC[C@H](C)[C@@H]1NC(=O)[C@H](CC(C)C)NC(=O)[C@@H](Cc2ccccc2)N2CCN(C(=O)[C@@H]3CCCN3C(=O)[C@@H]3CCCN3C(=O)[C@H](C(C)C)NC(=O)[C@H](CC(C)C)NC(=O)[C@H]([C@@H](C)CC)NC1=O)[C@H](Cc1ccccc1)C2=O`: the “increase of antibody forming cells” value with Splenocyte [1] is “Active”. In addition, the inhibition result in the assay on Splenocyte [2] is “Active”.
Consider `CC[C@H](C)[C@@H]1NC(=O)[C@H](CC(C)C)NC(=O)[C@H](Cc2ccccc2)N2CCN(C(=O)[C@@H]3CCCN3C(=O)[C@@H]3CCCN3C(=O)[C@H](C(C)C)NC(=O)[C@H](CC(C)C)NC(=O)[C@H]([C@@H](C)CC)NC1=O)[C@@H](Cc1ccccc1)C2=O`, for which, in the assay on Splenocyte [3], the inhibition entry is “Active”. Besides, the “increase of antibody forming cells” value with Splenocyte [1] is “Active”.
As for `CC[C@H](C)[C@H](NC(=O)[C@@H](NC(=O)[C@H](CC(C)C)NC(=O)[C@@H](Cc1ccccc1)N1CCN(C(=O)[C@@H]2CCCN2C(=O)[C@@H]2CCCN2C(=O)[C@@H](NC(=O)[C@@H](N)CC(C)C)C(C)C)[C@H](Cc2ccccc2)C1=O)[C@@H](C)CC)C(=O)O`, the “increase of antibody forming cells” value in the assay with Splenocyte [1] is “Active”. The outcome in the assay with Splenocyte [4] was Active.
With `CC[C@H](C)[C@H](NC(=O)[C@@H](NC(=O)[C@H](CC(C)C)NC(=O)[C@H](Cc1ccccc1)N1CCN(C(=O)[C@@H]2CCCN2C(=O)[C@@H]2CCCN2C(=O)[C@@H](NC(=O)[C@@H](N)CC(C)C)C(C)C)[C@@H](Cc2ccccc2)C1=O)[C@@H](C)CC)C(=O)O`, the inhibition result in the assay on Splenocyte [5] was “Active”. For the same compound, in the assay with Splenocyte [4], the result was inactive.
With `CC[C@H](C)[C@@H]1NC(=O)[C@H](CC(C)C)NC(=O)[C@H](Cc2ccccc2)NC(=O)[C@H](Cc2ccccc2)NC(=O)[C@@H]2CCCN2C(=O)[C@@H]2CCCN2C(=O)[C@H](C(C)C)NC(=O)[C@H](CC(C)C)NC(=O)[C@H]([C@@H](C)CC)NC1=O` (cyclo(FFLIILVPP)), the inhibition result in the assay on Splenocyte [3], in the assay with Splenocyte [8] and in the assay with Splenocyte [2] was “Active” each time. For the same compound, the result in the assay with Splenocyte [6] was inactive. In the assay with Splenocyte [7], the Activity entry was “Dose-dependent effect”. Moreover, the “increase of antibody forming cells” value in the assay on Splenocyte [1] is “Active”.
For the compound H-LVPPFFLII-OH, the “increase of antibody forming cells” value in the assay on Splenocyte [1] is “Active”. Moreover, the outcome in the assay on Splenocyte [4] was inactive.
